Read-outs that look alike come from different tables or passages of the source.
How the values were obtained:
recombinant CTSL1 = recombinant CTSL1 (Fasciola hepatica, UniProt Q7JNQ9); experiment: Cathepsin L1; assay type: biochemical
serotonin receptor = details: previous primary screens; ref PubChem AIDs 612 and 504916; cited from earlier work
bacterial viability = details: previous primary screens, where tested; ref PubChem AIDs 449731, 651606; cited from earlier work
[1] = molecular target: PfM18AAP extracts (soluble freeze-thaw extracts of parasites) (Plasmodium falciparum, UniProt Q8I2J3); experiment: Malaria cell lysate assay; assay type: biochemical; details: at ≤5μM
Method in brief: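 Human erythrocytes infected in vitro were washed in PBS and parasites released with saponin. Three freeze-thaw cycles followed and supernatant extracts were kept. Extracts were incubated with test compound plus CoCl2 and aminoacyl-NHMec substrate (given as both H-Glu- and H-Asp-NHMec). Decreased fluorescence from substrate cleavage was taken as inhibition. Vehicle and background controls were included.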

[2] = molecular target: T1, purified recombinant PfM18AAP (Plasmodium falciparum, UniProt Q8I2J3); experiment: Ki determination and mode of inhibition; assay type: biochemical; details: for mode of inhibition of PfM18AAP: comparison of fits, Lineweaver-Burk plots
T1 sequence (Q8I2J3 1-570): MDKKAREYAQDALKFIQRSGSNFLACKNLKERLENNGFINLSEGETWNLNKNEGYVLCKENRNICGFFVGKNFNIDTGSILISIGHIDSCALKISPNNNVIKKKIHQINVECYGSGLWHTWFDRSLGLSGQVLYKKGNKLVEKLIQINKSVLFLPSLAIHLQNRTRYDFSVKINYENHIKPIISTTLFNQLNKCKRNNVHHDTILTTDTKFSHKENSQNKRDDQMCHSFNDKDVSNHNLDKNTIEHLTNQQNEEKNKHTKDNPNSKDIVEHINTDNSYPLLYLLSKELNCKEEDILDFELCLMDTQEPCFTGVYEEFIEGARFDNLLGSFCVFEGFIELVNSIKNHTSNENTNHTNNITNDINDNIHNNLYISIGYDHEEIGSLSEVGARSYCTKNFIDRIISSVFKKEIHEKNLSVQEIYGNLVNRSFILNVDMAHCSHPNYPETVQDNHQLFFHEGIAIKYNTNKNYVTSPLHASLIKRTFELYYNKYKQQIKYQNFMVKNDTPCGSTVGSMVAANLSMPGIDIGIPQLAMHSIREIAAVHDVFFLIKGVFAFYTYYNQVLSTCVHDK

mammalian cytotoxicity = details: previous primary screens, where tested; ref PubChem AIDs 1486, 1825; cited from earlier work
[3] = previous primary screens at SRIMSC; ref PubChem AIDs 1859, 1931, 651959; cited from earlier work
[4] = system: P. falciparum infected red blood cells; experiment: Parasite growth assay; assay type: cell-based, Plasmodium falciparum; details: 10 μM test concentration
Method in brief: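 Asexual erythrocytic-stage P. falciparum in infected RBCs was incubated with test compound at 10 µM in hypoxanthine-free medium, then 3H-hypoxanthine was added. 3H incorporation was measured after 48 h; reduced incorporation was scored as inhibition. Each plate held vehicle and uninfected-RBC background controls (DMSO ≤1%).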

PfM18AAP = details: cited from earlier work

Row | Compound | activity in cell-based screens at SRIMSC (serotonin receptor screens) (serotonin receptor) | activity in bacterial viability screens (bacterial viability) | mode of inhibition of PfM18AAP [2] | activity in mammalian cytotoxicity screens (mammalian cytotoxicity) | activity in similarly formatted enzymatic inhibition assays [3] | effect of metal ion on PfM18AAP activity (PfM18AAP) | further results
1 | C[C@H](NC(=O)[C@H](Cc1ccccc1)NC(=O)OCc1ccccc1)C(=O)C=[N+]=[N-] [Z-Phe-Ala diazomethylketone, Z-Phe-Ala-diazomethylketone, reference compound] |  |  |  |  |  |  | IC50 (recombinant CTSL1; read-out: IC50 of positive control in CTSL1 HTS assay, average, N=22 plates): 0.0155 µM
2 | CN1CCc2cccc3c2[C@@H]1Cc1ccc(O)c(O)c1-3.Cl.O [CID 6852389, (S)-(+)-Apomorphine hydrochloride hydrate] | inactive in all cell-based screens tested at the SRIMSC, except for two serotonin receptor screens | inactive | non-competitive | inactive | devoid of activity |  | IC50 (recombinant CTSL1; read-out: IC50 in CTSL1 titration experiments, 10 point titration, triplicate): > 59.6 µM; efficacy in P. falciparum lysate assay [1]: 84%; Ki ([2]; read-out: Ki (non-linear regression), powder samples, substrate Glu-NHMec): 3.39 ± 0.36 µM; inhibition in 3H hypoxanthine incorporation assay [4]: 87%
3 | [Cl-].[Cl-].[Co+2] [cobalt] |  |  |  |  |  | enhanced | 
4 | [Mn+2] [manganese] |  |  |  |  |  | enhanced | 
5 | Oc1ccc(CCNc2c3ccccc3nc3ccccc23)cc1O [CID 23724194, 4-[2-(acridin-9-ylamino)ethyl]benzene-1,2-diol] | inactive in all cell-based screens tested at the SRIMSC, except for two serotonin receptor screens | inactive | non-competitive | inactive | devoid of activity |  | IC50 (recombinant CTSL1): > 59.6 µM; Ki [2]: 1.35 ± 0.15 µM
6 | [Cl-].[Cl-].[Zn+2] [Zn(II), ZnCl2, reference compound] |  |  |  |  |  |  | concentration at which PfM18AAP is inhibited (PfM18AAP): > 1 mM

Reference: article PMC4641816 (Journal of biomolecular screening, 2014)
